Compound activity from PubChem.
Lmaj promast – Leishmania major promastigote growth inhibition, primary screen | inhibition, % at 10 µM | Leishmania major promastigotes, resazurin fluorescence viability | 200,000 tested, 9% active; in the data active = inhibition above about 50%;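 note: promastigotes grown with compound for 44 hours at 28 °C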
RAM network inh – inhibitors of the yeast RAM network, primary screen, dse1pr::URA3 reporter, 5-FOA selection; S. cerevisiae dse1pr::URA3 reporter, 5-FOA growth OD615, 2 d; analog-sensitive cbk1-as2 kinase mutant strain; 190,000 tested, 1.8% active; inhibition, % at 50 µM;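 active = inhibition above a set limit, 3 SD over mean compound inhibition, cut at about 8.4% in these data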;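 note: 0% = DMSO-only wells with no growth and 100% = 10 µM 1-NA-PP1 full growth; inhibition rescues growth on 5-FOA so higher OD means more RAM inhibition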
ABCG2 inh – ABCG2 efflux pump inhibitors, primary screen, multiplex with ABCB1, IgMXP3 cells, flow cytometry. AID 1325, 2008. Broad substrate specificity ATP-binding cassette transporter ABCG2 (Homo sapiens), Q9UNQ0. inhibition, % at 6.6 µM. 190,000 tested, 0.1% active. JC-1 efflux;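 active = inhibition above 80%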;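 note: 0% = DMSO and 100% = nicardipine control wells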
Target sequence (Q9UNQ0 whole entry, looked up): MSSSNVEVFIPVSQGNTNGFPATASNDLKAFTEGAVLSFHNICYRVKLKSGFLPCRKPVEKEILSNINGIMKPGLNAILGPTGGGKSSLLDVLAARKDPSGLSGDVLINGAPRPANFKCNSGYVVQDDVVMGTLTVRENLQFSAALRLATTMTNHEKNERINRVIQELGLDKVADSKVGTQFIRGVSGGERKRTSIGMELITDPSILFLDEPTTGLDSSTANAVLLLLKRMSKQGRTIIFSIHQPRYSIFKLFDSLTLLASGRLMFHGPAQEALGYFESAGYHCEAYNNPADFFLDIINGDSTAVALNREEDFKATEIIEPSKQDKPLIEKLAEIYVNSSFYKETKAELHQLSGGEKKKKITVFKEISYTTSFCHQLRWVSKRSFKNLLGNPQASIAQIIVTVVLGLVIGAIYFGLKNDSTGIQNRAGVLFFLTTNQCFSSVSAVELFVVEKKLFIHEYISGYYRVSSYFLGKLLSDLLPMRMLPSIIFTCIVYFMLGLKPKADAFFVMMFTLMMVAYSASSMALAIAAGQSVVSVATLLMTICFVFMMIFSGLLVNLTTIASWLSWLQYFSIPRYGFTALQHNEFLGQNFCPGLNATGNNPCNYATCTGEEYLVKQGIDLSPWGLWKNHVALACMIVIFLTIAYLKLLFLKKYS
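test system = two drug-resistant human cell lines, ABCG2 and ABCB1 | amount = 3 million cells/mL final, two lines in 1:1 ratio | reagent = JC-1 transporter substrate | doses = one concentration, 6.6 µM final | incubation = 10 min at 25 °C | signal = flow cytometric JC-1 green MFI at 530 nm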
ABCB1 block – ABCB1 efflux pump inhibitors, primary screen, cell-based, multiplex, flow cytometry, ABCG2 counter-screen. ATP-dependent translocase ABCB1 (Homo sapiens), P08183. inhibition, % at 6.6 µM. AID 1326, 2008. CCRF-Adr cells, JC-1 efflux. 190,000 tested, 0.067% active; in the data active = inhibition above about 40%;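 note: 0% = vehicle and 100% = reference inhibitor; higher value means more JC-1 retained so stronger ABCB1 efflux block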
WT yeast gro inh – growth inhibition of WT strain, primary screen, mitochondrial fusion inhibitor project, WT and mutant strains, chemical genetic. mitochondrial fusion phenotypic screen. inhibition, % at 10 µM. 190,000 tested, 2.1% active. AID 1362, 2008; in the data active = inhibition above about 58%; tested in S. cerevisiae
An asterisk follows results filed as active; . = not tested or not shown. This is a sample that favours compounds with a hit; in the whole collection about 12% have one here.

SMILES	Lmaj promast	RAM network inh	ABCG2 inh	ABCB1 block	WT yeast gro inh
Cc1ccc(C)c(OCCCN2CCCC2)c1	98*	0	2	0	0
COc1ccc(/C=N/NC(=O)CCSc2nc3ccccc3s2)cc1OC	13	2	1	1	8
CC(=O)NC1C(=O)N=C(SC(C)C(=O)Nc2cccc(Cl)c2)NC1=O (stereo not drawn)	63*	2	6	1	-8
O=C(CN1CCN(Cc2ccccc2Cl)CC1)N=Nc1c(O)[nH]c2ccccc12	7	2	13	3	-15
NS(=O)(=O)c1ccc(NC(=S)Nc2ccc(C(=O)N3CCCCC3)cc2)cc1	-3	5	1	1	9
COC(=O)c1ccc(C)c(NC(=O)CN(c2ccccc2)S(=O)(=O)N(C)C)c1	3	-1	8	1	-7
Cc1ccc(CSCC(=O)N2CCN(Cc3ccc4c(c3)OCO4)CC2)cc1	59*	1	1	0	24
Cc1ccc(C2C(C#N)=C(N)Oc3cc(C)oc(=O)c32)o1 (stereo not drawn)	100*	1	-1	-1	-3
CC1CCCN(Cc2cnc(Cl)s2)C1 (stereo not drawn)	-6	0	1	0	-1
Cc1cc(OCc2nnc(SC(C)C(=O)O)n2Cc2ccccc2)ccc1Cl (stereo not drawn)	-8	3	2	1	-17
CC1(C)CC(=O)/C(=C\c2cccc([N+](=O)[O-])c2)C(C)(C)N1	100*	3	16	1	21
CC[n+]1ccc(/C=C2\Sc3ccccc3N2CCCS(=O)(=O)[O-])c2ccccc21	5	0	0	0	9
CC(NC1CCCC1)c1ccccc1 (stereo not drawn)	-5	1	0	0	-29
Cn1c(CNc2nc3ccccc3n2CCN2CCCCC2)nc2ccccc21	99*	1	1	1	6
O=c1oc2ccccc2cc1-c1nc2ccccc2o1	4	1	4	0	-10
O=c1c2ccccc2nnn1CSc1nnc(-c2cccc(S(=O)(=O)N3CCCCC3)c2)o1	71*	3	3	5	14
O=C(O)c1cnc(-c2ccccc2)nc1Sc1ccc(Cl)cc1	-11	8.6*	0	0	15
Cc1cccc(N=Cc2c(O)cc(C)oc2=O)c1	62*	0	7	1	-1
CC(/C=C/c1ccccc1)=N\NC(=O)c1ccc(Br)cc1	-5	1	19	0	-1
COc1cccc(C(C)NC(=S)NCc2ccc(Cl)cc2)c1 (stereo not drawn)	-6	0	6	1	66*
CCOc1cccc(-c2cc(-c3n[nH]c(=S)n3CC)c3ccccc3n2)c1	34	4	-1	0	67*
Cc1cc(C(=O)CN2CCC(C)CC2)c(C)n1-c1ccc(F)cc1	91*	0	3	1	30
CN1CCN(C(=O)/C(=C\c2cccc([N+](=O)[O-])c2)NC(=O)c2cccs2)CC1	-5	1	1	0	-9
O=S(=O)(NCc1ccccc1)c1ccc(S(=O)(=O)N(Cc2cccs2)CC2CCCO2)cc1 (stereo not drawn)	-3	8.9*	4	1	-14
CC(C)NC(=O)CN1CCC(c2ccccc2)C(O)C1 (stereo not drawn)	-2	0	0	0	-11
SMILES	Lmaj promast	RAM network inh	ABCG2 inh	ABCB1 block	WT yeast gro inh
O=C(c1ccc(-c2ccc(Cl)cc2)o1)N1CCN(c2ccc([N+](=O)[O-])cc2Cl)CC1	31	4	9	1	17
Cc1ccc(Nc2nc(-c3cccs3)cs2)nc1	35	0	16	0	69*
Cc1ccnc(Sc2ccc([N+](=O)[O-])cc2[N+](=O)[O-])n1	100*	2	10	2	14
C=CCc1cc(C=O)cc(OC)c1OCc1c(Cl)cccc1Cl	79*	1	1	0	6
CCOC(=O)Cc1nc(-c2ccc(Cl)cc2)n[nH]1	2	-1	8	0	3
O=C(NC(c1ccc(Cl)cc1)c1c(O)ccc2ccccc12)c1ccccc1 (stereo not drawn)	99*	5	2	0	56
CCSc1nc2ccc(N3C(=O)C4C5C=CC(C5)C4C3=O)cc2s1 (stereo not drawn)	-6	1	1	0	-16
CC(C)(C)c1nc(SCC(=O)c2ccccc2)c2ccccc2n1	-1	9.4*	2	1	53
Cc1cccc(NC(=O)NC(C)CCc2ccccc2)c1 (stereo not drawn)	5	1	32	1	26
CCOC(=O)c1[nH]c(C)c(CN(C(C)=O)c2ccc(OCC)cc2)c1C	10	0	3	1	22
OCCNCCCCOc1ccc(OCc2ccccc2)cc1	100*	0	-3	-1	-1
CCOc1ccccc1C(=O)NC(C(=O)Nc1cccc(S(N)(=O)=O)c1)C(C)C (stereo not drawn)	10	0	2	0	17
COc1ccc(-c2nc(C)c(C(C)=O)n2O)cc1OC	13	0	10	1	8
COc1ccc(-c2cn(-c3ccc(Br)cc3)c3[n+]2CCS3)cc1	100*	-1	-2	2	-7
COC(=O)c1sc(NC(=O)c2cccc([N+](=O)[O-])c2)c(C(N)=O)c1C	-7	4	34	2	-2
COc1c(OC(C)=O)ccc(/C=C/c2ccc3cccc(OC)c3n2)c1[N+](=O)[O-]	6	0	-5	-1	43
CSc1ncccc1C(=O)Nc1nc2ccc(S(C)(=O)=O)cc2s1	5	6	7	1	4
Cc1ccc(S(=O)(=O)N(C(=O)c2ccncc2)c2ccc(OC(=O)c3ccncc3)cc2)c(C)c1	76*	6	2	.	-7
O=C(Nn1c(SCc2cccc([N+](=O)[O-])c2)nc2ccccc2c1=O)c1ccccc1	9	5	-2	0	4
C/C=C/c1ccc(OCCCCN2CC(C)CC(C)C2)c(OC)c1 (stereo not drawn)	8	0	6	2	17
NC(=S)NN=C(Cc1ccccc1)Cc1ccccc1	44	0	1	0	54
Cc1sc2nc(CN(C(=O)NC3CCCCC3)C3CCCC3)[nH]c(=O)c2c1C	43	3	4	2	-3
CN(Cc1ccncn1)C(=O)CC1C(=O)NCCN1Cc1cccc(Oc2ccccc2)c1 (stereo not drawn)	95*	1	-1	0	-6
O=C(Nc1ccccc1)Nc1ncc([N+](=O)[O-])s1	11	3	9	0	70*
Cc1ccc(-c2nn(C)c(=O)c3ccccc23)cc1S(=O)(=O)NCCN1CCOCC1	65*	1	4	1	11
COc1ccc(O)c(/C=N/NC(=S)Nc2cccnc2)c1	94*	1	3	0	8
CCS(=O)(=O)c1nc(S(=O)(=O)c2ccc(C)cc2)c(NCCCN(C)C)s1	48	1	6	2	-2
CCCCCCn1c2c(c(=N)c3c1CCC3)CCC2	100*	2	1	1	37
